Data set [1] has as its target T1, Glutamate NMDA receptor; GRIN1/GRIN2B (Homo sapiens, UniProt Q05586+Q13224). Put plainly: In vitro inhibition of Glu/Gly stimulated [Ca2+] influx in LtK-cells expressing the hNR1a/NR2B receptor. It is filed as functional. In short, it runs like this: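 Fluorescence readout of Ca2+ flux stimulated by glutamate/glycine in Ltk- cells stably expressing human NR1a/NR2B, measured as inhibition. IC50 is the geometric mean of at least n = 4, with 2×SEGM given.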

Data set [2] deals with Voltage-gated inwardly rectifying potassium channel KCNH2 (Homo sapiens, UniProt Q12809). As to the kind of experiment: In vitro inhibition of MK-499 binding to hERG in HEK293 cells. The conditions noted are these: read-out: IP. It is filed as cell-based. A general note: hERG is a cardiac potassium channel; its block is linked to QT prolongation.
Chain of Voltage-gated inwardly rectifying potassium channel KCNH2 (Q12809 whole entry): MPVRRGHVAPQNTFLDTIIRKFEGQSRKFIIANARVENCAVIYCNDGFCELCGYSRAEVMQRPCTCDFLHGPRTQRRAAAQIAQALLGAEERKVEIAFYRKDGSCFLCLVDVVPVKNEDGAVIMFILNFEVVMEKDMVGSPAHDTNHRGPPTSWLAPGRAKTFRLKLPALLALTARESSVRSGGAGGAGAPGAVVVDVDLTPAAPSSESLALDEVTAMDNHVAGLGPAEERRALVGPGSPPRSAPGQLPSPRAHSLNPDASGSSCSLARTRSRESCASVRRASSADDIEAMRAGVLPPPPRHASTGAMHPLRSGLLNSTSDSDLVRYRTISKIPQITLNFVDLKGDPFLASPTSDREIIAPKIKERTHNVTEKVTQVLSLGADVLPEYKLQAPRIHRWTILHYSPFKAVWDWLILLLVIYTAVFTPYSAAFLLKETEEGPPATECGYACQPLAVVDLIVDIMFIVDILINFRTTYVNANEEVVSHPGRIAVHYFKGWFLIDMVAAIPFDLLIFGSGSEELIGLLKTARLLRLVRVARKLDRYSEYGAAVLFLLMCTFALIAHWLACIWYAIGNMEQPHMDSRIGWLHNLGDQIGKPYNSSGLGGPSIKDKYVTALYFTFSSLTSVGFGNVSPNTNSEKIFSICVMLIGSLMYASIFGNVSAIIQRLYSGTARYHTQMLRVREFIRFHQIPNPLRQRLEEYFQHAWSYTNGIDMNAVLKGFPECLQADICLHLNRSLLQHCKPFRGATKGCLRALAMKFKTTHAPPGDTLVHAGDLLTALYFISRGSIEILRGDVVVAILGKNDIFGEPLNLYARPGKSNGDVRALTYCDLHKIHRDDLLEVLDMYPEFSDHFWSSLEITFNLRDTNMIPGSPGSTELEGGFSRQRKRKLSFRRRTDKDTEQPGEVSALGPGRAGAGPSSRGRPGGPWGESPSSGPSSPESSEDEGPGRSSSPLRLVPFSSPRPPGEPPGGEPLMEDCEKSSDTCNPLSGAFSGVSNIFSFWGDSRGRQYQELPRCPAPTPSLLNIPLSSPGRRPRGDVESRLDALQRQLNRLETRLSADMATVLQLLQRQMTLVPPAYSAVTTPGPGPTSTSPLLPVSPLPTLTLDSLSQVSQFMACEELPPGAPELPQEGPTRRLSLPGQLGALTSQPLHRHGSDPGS
Data set [3] deals with T1, Glutamate NMDA receptor; GRIN1/GRIN2B. As to the kind of experiment: Compound was evaluated for in vitro inhibition of [3H][(E)-N-(2-methoxybenzyl)cinnamamidine binding to human NR1a/NR2B receptors expressed in LtK-cells. The format is cell-based.
Data set [4] deals with T2, Adrenergic receptor alpha-1 (Rattus norvegicus, UniProt P15823+P23944+P43140).
T2 sequence (P15823 whole entry): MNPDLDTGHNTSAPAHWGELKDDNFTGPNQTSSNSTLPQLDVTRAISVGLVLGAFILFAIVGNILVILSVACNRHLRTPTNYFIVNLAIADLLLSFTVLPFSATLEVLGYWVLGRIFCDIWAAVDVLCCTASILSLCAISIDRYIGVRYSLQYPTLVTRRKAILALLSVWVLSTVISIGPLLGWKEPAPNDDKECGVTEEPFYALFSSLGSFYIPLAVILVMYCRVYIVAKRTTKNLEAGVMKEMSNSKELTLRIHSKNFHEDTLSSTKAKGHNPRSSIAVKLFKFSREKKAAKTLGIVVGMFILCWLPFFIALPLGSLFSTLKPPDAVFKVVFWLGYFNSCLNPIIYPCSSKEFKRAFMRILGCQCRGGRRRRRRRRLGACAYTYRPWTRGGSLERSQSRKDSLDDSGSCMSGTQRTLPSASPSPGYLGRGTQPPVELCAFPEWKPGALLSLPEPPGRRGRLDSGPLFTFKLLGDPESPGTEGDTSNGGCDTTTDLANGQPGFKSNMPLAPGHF
T2 sequence (P23944 whole entry): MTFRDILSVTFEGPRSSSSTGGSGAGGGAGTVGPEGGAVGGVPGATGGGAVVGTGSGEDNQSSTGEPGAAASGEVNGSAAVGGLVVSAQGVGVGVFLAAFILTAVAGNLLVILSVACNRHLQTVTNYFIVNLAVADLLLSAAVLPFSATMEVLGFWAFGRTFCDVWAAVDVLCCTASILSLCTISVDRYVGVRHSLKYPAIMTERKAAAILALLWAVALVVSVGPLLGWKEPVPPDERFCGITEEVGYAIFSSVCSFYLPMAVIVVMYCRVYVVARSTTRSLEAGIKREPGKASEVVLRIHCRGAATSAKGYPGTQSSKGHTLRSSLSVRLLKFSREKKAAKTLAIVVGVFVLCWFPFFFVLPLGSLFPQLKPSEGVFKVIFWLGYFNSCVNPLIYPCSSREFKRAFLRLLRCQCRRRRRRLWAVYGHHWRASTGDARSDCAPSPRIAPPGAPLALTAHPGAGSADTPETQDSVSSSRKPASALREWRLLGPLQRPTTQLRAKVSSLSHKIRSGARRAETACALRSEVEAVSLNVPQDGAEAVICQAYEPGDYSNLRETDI
T2 sequence (P43140 whole entry): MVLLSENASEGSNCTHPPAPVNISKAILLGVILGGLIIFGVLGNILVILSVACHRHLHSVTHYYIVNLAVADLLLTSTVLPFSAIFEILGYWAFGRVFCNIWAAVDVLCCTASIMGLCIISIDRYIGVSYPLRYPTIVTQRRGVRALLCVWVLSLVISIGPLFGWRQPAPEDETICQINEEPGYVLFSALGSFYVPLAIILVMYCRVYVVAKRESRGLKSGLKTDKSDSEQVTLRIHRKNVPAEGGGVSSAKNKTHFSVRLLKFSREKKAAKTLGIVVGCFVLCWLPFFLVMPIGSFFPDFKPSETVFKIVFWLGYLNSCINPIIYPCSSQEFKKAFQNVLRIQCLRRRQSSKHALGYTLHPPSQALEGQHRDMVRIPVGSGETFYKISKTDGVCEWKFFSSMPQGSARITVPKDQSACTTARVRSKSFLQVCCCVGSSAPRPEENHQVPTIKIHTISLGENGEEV
As to the kind of experiment: In vitro inhibitory activity against alpha-1 adrenergic receptor binding to rat brain membranes. Further details: species or system Membrane. In short, it runs like this:
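Competition binding to α1-adrenergic receptors on membranes prepared from rat brain, using the prazosin binding assay. IC50 is the geometric mean of at least 4 determinations.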

The nature of data set [5]: Plasma clearance (in vivo) in rats was determined. The conditions noted are these: rat. The format is ADME, organism-based. In short, it runs like this:
(§1)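 Conscious male Sprague-Dawley rats (n = 3–4) given single doses: 2 mg/kg iv in 100% DMSO, or 10 mg/kg po by gavage in 1% methylcellulose. Plasma was sampled at multiple times up to 24 h. Interanimal variability was below 20%.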

Data set [6] can be described thus: Plasma clearance (in vivo) in mongrel dogs was determined. It is filed as ADME, organism-based, Canis lupus familiaris. The note with it: dog. In short, it runs like this:
(§2)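 Single doses in dogs (n = 2): 1 mg/kg iv in 100% DMSO, or 3 mg/kg po gavaged in 1% methylcellulose suspension. Plasma was sampled at multiple time points up to 24 h. Interanimal variability was below 20%.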

Data set [7] is described as follows: Half-life in rats was determined. The format is ADME, organism-based. The note with it: rat, in vivo. The method, boiled down: as §1
Data set [8] in a line: Half-life in mongrel dogs was determined. The format is ADME, organism-based, Canis lupus familiaris. The note with it: dog, in vivo. In short, it runs like this: as §2
Data set [9] has as its system Rattus norvegicus. Put plainly: Compound was evaluated in vivo for carrageenan induced mechanical hyperalgesia in rats, intravenously. The format is functional. In short, it runs like this: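 Male Sprague-Dawley rats (100–120 g) received 4.5 mg carrageenan in 0.15 mL saline intraplantar, or saline. Agent was given iv in 50% PEG-200/D5W (n = 6/dose) 15 min before the paw pressure read at 3 h. Threshold was taken as vocalization on an algometer.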

Data set [10] is described as follows: Oral bioavailability in dog (mongrel). It is filed as ADME, organism-based, Canis lupus familiaris. The conditions noted are these: in vivo. The method, boiled down: as §2
Data set [11] is described as follows: Oral bioavailability in rat. The format is ADME, organism-based. The conditions noted are these: in vivo. In short, it runs like this: as §1
The subject of data set [12] is Rattus norvegicus. Put plainly: Compound was evaluated in vivo for carrageenan induced mechanical hyperalgesia in rats, perorally. The format is functional. The method, boiled down: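 Male Sprague-Dawley rats (100–120 g) received 4.5 mg carrageenan intraplantar, with a 3 h post-injection paw pressure (vocalization) threshold. Agent was gavaged in 1% methylcellulose suspension (n = 8/dose) 1 h before the reading. Response is expressed as % of carrageenan hyperalgesia; the highest oral dose was 30 mg/kg, one determination.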

Molecules are shown by their SMILES. pIC50, pKi: −log10 of the molar value. A value given as a limit tells only on which side of the number the result lay.

T1 sequence (Q13224 whole entry, other chains not shown): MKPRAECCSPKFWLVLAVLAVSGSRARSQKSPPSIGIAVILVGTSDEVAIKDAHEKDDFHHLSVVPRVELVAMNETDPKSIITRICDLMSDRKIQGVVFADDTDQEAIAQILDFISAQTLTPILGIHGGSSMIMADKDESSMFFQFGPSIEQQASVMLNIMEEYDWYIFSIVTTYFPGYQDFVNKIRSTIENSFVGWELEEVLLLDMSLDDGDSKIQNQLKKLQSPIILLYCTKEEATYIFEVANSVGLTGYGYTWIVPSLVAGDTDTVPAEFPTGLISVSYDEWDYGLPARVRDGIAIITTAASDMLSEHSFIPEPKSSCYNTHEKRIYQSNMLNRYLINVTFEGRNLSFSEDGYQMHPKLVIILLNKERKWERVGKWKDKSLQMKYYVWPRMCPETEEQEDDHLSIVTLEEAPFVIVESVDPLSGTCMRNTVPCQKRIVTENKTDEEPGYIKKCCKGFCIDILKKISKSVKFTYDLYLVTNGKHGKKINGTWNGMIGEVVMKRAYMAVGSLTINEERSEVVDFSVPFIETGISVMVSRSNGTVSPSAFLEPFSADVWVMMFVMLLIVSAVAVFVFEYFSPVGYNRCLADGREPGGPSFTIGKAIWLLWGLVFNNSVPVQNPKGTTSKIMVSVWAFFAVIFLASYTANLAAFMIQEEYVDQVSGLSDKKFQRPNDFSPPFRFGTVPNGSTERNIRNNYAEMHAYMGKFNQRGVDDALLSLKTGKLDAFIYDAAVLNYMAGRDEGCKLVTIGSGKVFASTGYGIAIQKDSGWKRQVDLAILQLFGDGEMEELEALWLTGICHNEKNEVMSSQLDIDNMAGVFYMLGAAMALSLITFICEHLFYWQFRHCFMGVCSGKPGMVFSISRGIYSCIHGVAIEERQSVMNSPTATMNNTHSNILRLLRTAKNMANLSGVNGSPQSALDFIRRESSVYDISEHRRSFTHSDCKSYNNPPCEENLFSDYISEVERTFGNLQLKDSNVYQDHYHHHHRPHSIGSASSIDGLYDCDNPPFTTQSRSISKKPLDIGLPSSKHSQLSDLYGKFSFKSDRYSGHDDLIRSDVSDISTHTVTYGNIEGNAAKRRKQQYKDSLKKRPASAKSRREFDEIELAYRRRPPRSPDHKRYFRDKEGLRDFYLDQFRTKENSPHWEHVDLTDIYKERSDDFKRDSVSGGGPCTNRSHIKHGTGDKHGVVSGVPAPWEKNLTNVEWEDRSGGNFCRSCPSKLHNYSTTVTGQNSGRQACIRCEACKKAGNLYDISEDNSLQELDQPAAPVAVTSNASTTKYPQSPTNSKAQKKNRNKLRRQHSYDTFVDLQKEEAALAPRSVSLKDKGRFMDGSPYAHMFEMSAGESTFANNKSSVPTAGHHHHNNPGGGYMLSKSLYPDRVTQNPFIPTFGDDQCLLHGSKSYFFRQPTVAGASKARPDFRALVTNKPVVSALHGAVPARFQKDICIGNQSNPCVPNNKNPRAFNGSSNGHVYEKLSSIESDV

As usually defined, the pKi is the Ki on a negative log10 scale, so that one unit is a factor of ten. Read a high pKi as a small Ki. The term IC50 denotes the concentration at which inhibition is half-maximal. Lower therefore signals greater potency. `Cc1ccc(CC2CCN(Cc3nc4cc(O)ccc4[nH]3)CC2)cc1`: the results for the pIC50 in data set [1] and in [2] were 8.24 and 6.41, respectively. The same compound gave a pKi in [3] of 9.40. In [4], this compound came in with an IC50 of 830 nM.
The corresponding values for `CCS(=O)(=O)Nc1ccc2[nH]c(Cc3ccc(Oc4ccccc4)cc3)nc2c1` are 8.68, 5.80, 8.52 and 2800 nM.
The corresponding values for `O=S(=O)(Nc1ccc2[nH]c(Cc3ccc(Oc4ccccc4)cc3)nc2c1)c1ccccc1` are 7.31, 6.17, 7.77 and 14000 nM.
The corresponding values for `CS(=O)(=O)Nc1ccc2nc(CN3CCC(Cc4ccccc4)CC3)[nH]c2c1` are 8.72, 6.47, 9.00 and 1500 nM.
Consider `c1ccc(CC2CCN(Cc3nc4ccccc4[nH]3)CC2)cc1`, for which the pIC50 is 6.15 in data set [1] and 5.85 in data set [2]. Further, the pKi in data set [3] is 6.38. In data set [4], the IC50 came to 2800 nM.
The term clearance denotes a measure of how efficiently the substance is removed, as volume per time. The term half-life denotes the time in which the quantity being followed falls by half. A higher half-life goes with slow decline. For orientation: bioavailability means the share of a dose that reaches the circulation, judged against a reference dose that is usually intravenous. Read a low bioavailability as poor availability. As for `Oc1ccc2[nH]c(CN3CCC(Cc4ccccc4)CC3)nc2c1`, the clearance in data set [5] came to 22.8 mL/min/kg; in data set [6] it was 0.6 mL/min/kg. The pIC50 in data set [1] was 8.09; in [2], 5.59. Besides, the half-life is > 480 min in data set [7] and 402 min in data set [8]. Also, the Activity with Rattus norvegicus [9] amounted to 3.3 mg/kg. Further, the bioavailability in [10] was 90%; in data set [11] it was 20%. Besides, in [4], the IC50 came to 670 nM.
Consider `N#Cc1ccc2[nH]c(Cc3ccc(Oc4ccccc4)cc3)nc2c1`, for which the figures for the pIC50 in data set [1] and in data set [2] were 6.10 and 5.96, respectively. In [3], the pKi is 6.10. Further, the IC50 in data set [4] is 3400 nM.
Consider `c1ccc(Oc2ccc(Cc3nc4ccccc4[nH]3)cc2)cc1`, for which the pIC50 was 6.70 in data set [1] and 5.70 in data set [2]. In addition, the pKi in data set [3] was 6.59. This compound registered an IC50 in [4] of 4200 nM.
The corresponding values for `CN(c1ccc2[nH]c(Cc3ccc(Oc4ccccc4)cc3)nc2c1)S(C)(=O)=O` are 7.60, 6.19, 6.33 and 2000 nM.
Take `Oc1cccc2[nH]c(Cc3ccc(Oc4ccccc4)cc3)nc12`: the results for the pIC50 in data set [1] and in data set [2] were 6.82 and 6.07, respectively. In [3], this compound showed a pKi of 6.85. This compound also registered an IC50 in data set [4] of 5500 nM.
On to `COc1ccc2[nH]c(Cc3ccc(Oc4ccccc4)cc3)nc2c1`, for which the pIC50 in data set [1] is 5.04. The compound also showed a pKi in data set [3] of 5.08. The same compound showed an IC50 in [4] of 530 nM.
The corresponding values for `CC(C)S(=O)(=O)Nc1ccc2[nH]c(Cc3ccc(Oc4ccccc4)cc3)nc2c1` are 7.85, 7.82 and 3100 nM.
With `Oc1ccc2[nH]c(CN3CCC(Cc4cccc(F)c4)CC3)nc2c1`, the pIC50 was 7.36 in [1] and 5.68 in [2]. In data set [3], this compound showed a pKi of 8.38. The compound further came in with an IC50 in data set [4] of 520 nM.
As to `Oc1ccc2[nH]c(CN3CCC(Cc4ccccc4F)CC3)nc2c1`, the clearance in data set [5] came out at 12.3 mL/min/kg; in data set [6] it was 0.6 mL/min/kg. Moreover, the pIC50 in data set [1] is 8.01; in [2], 5.54. Besides, the half-life in data set [7] stood at 60 min; in [8] it was 390 min. Besides, the Activity in the data set with Rattus norvegicus [9] was <3 mg/kg. Besides, the bioavailability in [10] turned out to be 87%; in data set [11] it was 6.4%. In data set [3], this compound had a pKi of 9.07. Also, the IC50 in [4] came to 730 nM.
The compound `CC(C)S(=O)(=O)Nc1ccc2[nH]c(CN3CCC(Cc4ccccc4)CC3)nc2c1` had a pIC50 in data set [1] of 6.52. Besides, the pKi in [3] is 6.62. Also, the IC50 in [4] came out at 570 nM.
As to `O=[N+]([O-])c1ccc2[nH]c(Cc3ccc(Oc4ccccc4)cc3)nc2c1`, the pIC50 in data set [1] was 5.18; in data set [2], 6.11. The compound further returned an IC50 in data set [4] of 1200 nM.
Turning to `CC(=O)Nc1ccc2[nH]c(Cc3ccc(Oc4ccccc4)cc3)nc2c1`, the pIC50 in data set [1] is 7.38; in [2] it was 5.59. This compound had a pKi in data set [3] of 7.03. Also, the IC50 in data set [4] is 20000 nM.
Consider `Nc1ccc2[nH]c(Cc3ccc(Oc4ccccc4)cc3)nc2c1`, for which the pIC50 in [1] was 7.11; in [2], 6.92. This compound showed a pKi in data set [3] of 6.74. This compound gave a half-maximal inhibitory concentration (IC50) in data set [4] of 2600 nM.
On the same counts, the results for `Oc1ccc2[nH]c(Cc3ccc(Oc4ccccc4)cc3)nc2c1` are 8.04, 6.14, 8.49 and 200 nM.
On the same counts, the results for `Oc1ccc2[nH]c(CN3CCC(Cc4ccc(F)cc4)CC3)nc2c1` are 7.92, 6.30, 8.96 and 620 nM.
In data set [5], `CS(=O)(=O)Nc1ccc2[nH]c(Cc3ccc(Oc4ccccc4)cc3)nc2c1` gave a clearance of 8.3 mL/min/kg. Besides, the pIC50 in [1] is 9.14; in data set [2] it was 6.92. For the same compound, the Activity in the data set with Rattus norvegicus [12] was >30 mg/kg. In data set [7], this compound gave a half-life of 118 min. This compound gave a pKi in [3] of 9.17. In [4], this compound displayed an IC50 of 4000 nM. For the same compound, the bioavailability in data set [11] stood at 97%.
As to `Oc1ccc2[nH]c(CN3CCC(Cc4c(F)cccc4F)CC3)nc2c1`, the pIC50 is 7.68 in data set [1] and 5.52 in data set [2]. The compound also gave a pKi in data set [3] of 9.09. In addition, the IC50 in [4] came to 2600 nM.
The corresponding values for `CCCS(=O)(=O)Nc1ccc2[nH]c(Cc3ccc(Oc4ccccc4)cc3)nc2c1` are 7.72, 6.40, 7.68 and 4800 nM.

These data come from ChEMBL document CHEMBL1149147, “NR2B-selective N-methyl-D-aspartate antagonists: synthesis and evaluation of 5-substituted benzimidazoles” (J Med Chem, 2004).
